In brackets after ≈: the same amount, converted by molar mass. Where two headings read alike, the source gives them in different places.
Legend:
[1] = Octanol/water partition coefficient; format: physicochemical
ERβ and ERα = details: in vitro; ref Helle et al. (2015); cited from earlier work
Wistar rats [2] = assay: In vivo micronucleus assay in peripheral blood; set-up: species or system rat
Clostridium orbiscindens = details: ref Schoefer et al. (2003); cited from earlier work
[3] = 10 h post dosing; ref Felgines et al. (2000); cited from earlier work
Wistar rats [4] = assay: In vivo comet assay in liver and duodenum; set-up: species or system rat; details: 500, 1000, 2000 mg/kg bw per day, Wistar rats, M, gavage
Wistar rats [5] = details: Gavage, M, 3/group; ref Ortiz‐Andrade et al. (2008); cited from earlier work
CYP2D6 = details: concentrations up to 10 μM; ref Lu et al. (2011); cited from earlier work
[6] = molecular target: simvastatin metabolism in human liver microsomes; details: ref Ubeaud et al. (1999); cited from earlier work
[7] = 24 h urine, ref Aschoff et al. (2016), cited from earlier work
CYP2C9 = details: ref Lu et al. (2011); cited from earlier work
Wistar rats [8] = details: 200 mg/kg bw per day, 20 weeks, gavage, male rats; ref Ganapathy et al. (2008); cited from earlier work
Wistar rats [9] = details: 50 mg/kg bw per day, 4 weeks; ref Motawi et al. (2014); cited from earlier work
[10] = ref Kanaze et al. (2007), cited from earlier work
CYP450 isoforms = details: read-out: IC50 or Ki values; certain CYP450 isoforms; ref Lu et al. (2011); cited from earlier work
Pig caecum = details: anaerobic incubation 0-24 h; ref Labib et al. (2004); cited from earlier work
CYP3A4 = details: testosterone (10 μM); ref Lu et al. (2011); cited from earlier work
[11] = Solubility of naringenin in various solvents; format: physicochemical; details: for Naringenin concentration (solubility): 25°C
[12] = system: Salmonella typhimurium (TA98, TA100, TA102, TA1535, TA1537) and E. coli WP2uvrA; assay: Bacterial reverse mutation assay; format: cell-based; details: for concentration with reduction in growth of bacterial background lawns: plate incorporation; for concentration with reduction of bacterial background lawns: pre-incubation
CYP2B6 = details: concentrations up to 10 μM; ref Lu et al. (2011); cited from earlier work
[13] = molecular target: simvastatin metabolism in rat liver microsomes; details: ref Ubeaud et al. (1999); cited from earlier work
[14] = ref Bugianesi et al. (2002), cited from earlier work
[15] = system: felodipine metabolism by pig intestinal tissue slices; details: ref Fasinu et al. (2010); cited from earlier work
[16] = ref Gardana et al. (2007), cited from earlier work
Stability as powder = format: physicochemical; details: room temperature (~ 22°C), long-term
In short: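 The solid was held under accelerated conditions (45°C) and under normal storage at room temperature.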

[17] = system: Lactobacillus rhamnosus subsp. Rhamnosus NCTC 10302; details: 25 μg/mL, cultures of L. rhamnosus; ref Pereira‐Caro et al. (2016); cited from earlier work
Stability in solution = format: physicochemical
In short: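 Test compound was dissolved at 10 g per 100 g propylene glycol and stored at 25 ± 2°C and 60 ± 5% RH, with sampling at 1, 2, 3 and 4 months; recovery was the read-out. Separately, aqueous buffer solutions (50 mg/kg) at pH 3, 5 and 7 were incubated at 90°C as accelerated testing.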

[18] = ref Rebello et al. (2020), cited from earlier work
[19] = system: felodipine metabolism in human liver microsomes; details: substrate felodipine; ref Fasinu et al. (2013), Ho et al. (2001); cited from earlier work

O=C1CC(c2ccc(O)cc2)Oc2cc(O)cc(O)c21 (stereo not shown) [naringenin, 4H‐1‐Benzopyran‐4‐one, 2,3‐dihydro‐5,7‐dihydroxy‐2‐(4‐hydroxyphenyl)‐]
octanol/water partition coefficient [1]: 2.52 | affinity for oestrogen receptors (ERβ and ERα): stronger affinity with ERβ than ERα | % MNPCE frequency (Wistar rats [2]; 500 mg/kg bw per day): 0.06 ± 0.01% | % MNPCE frequency (Wistar rats [2]; 2000 mg/kg bw per day): 0.06 ± 0.02% | maximum tolerated dose (MTD) (Wistar rats [2]; gavage at 0, 24 and 45 h, male and female rats): 2000 mg/kg bw per day | % MNPCE frequency (Wistar rats [2]; mid‐dose (1000 mg/kg bw per day), male rats, blood 3 h after last administration): 0.08 ± 0.01% | Results: conversion by C. orbiscindens (Clostridium orbiscindens): converted 0.5 mM naringenin to 3‐(4‐hydroxyphenyl) propionic acid | naringenin in caecal contents [3]: 15 μmol/caecum | Result (Wistar rats [4]): Negative | LD50 (Wistar rats [5]): > 5000 mg/kg bw | inhibition (CYP2D6): No appreciable inhibition | Ki [6]: 23 µM | proportion of naringenin excreted in the urine ([7]; after orange fruit (400 g)): 12.9% | proportion of naringenin excreted in the urine ([7]; after pasteurised orange juice (719 g)): 20.3% | IC50 (CYP2C9): < 5 µM | assessed biochemical parameters in stomach and liver (Wistar rats [8]): no significant effects | histopathological examination of the liver (Wistar rats [9]): slight inflammatory cell infiltration in the portal areas | Cmax ([10]; single oral 135 mg (496 μmol) capsule): 7.5 µM | cumulative urinary excretion, percentage of administered dose ([10]; single oral 135 mg capsule, 24 h after dosing): 5.81 ± 0.81% | T max (time of peak plasma level) ([10]; single oral 135 mg capsule): 4 h | peak plasma concentration (total naringenin) ([10]; single oral 135 mg capsule): […] | time of first appearance in plasma after dosing ([10]; single oral 135 mg capsule): 20 min | Half-life of elimination (plasma) ([10]; single oral 135 mg capsule, listed as NAR‐A): T ½ ~ 2.3 h | IC50 (CYP450 isoforms): ~10 µM | Results: microbial transformation products (Pig caecum): Naringenin was transformed to 3‐(4‐hydroxyphenyl)‐propionic acid and 3‐phenylpropionic acid | IC50 (CYP3A4): […] | solubility ([11]; 80% ethanol, 25 °C, organic solvent or mixture): ~60 mg/mL (≈ 220 mM) | Solubility in ethanol ([11]; 95% ethanol): Soluble | Naringenin concentration (solubility) ([11]; Ethanol): 10 % (w/w) | Naringenin concentration (solubility) ([11]; Ethanol, 80%): 5 % (w/w) | Naringenin concentration (solubility) ([11]; Propylene glycol): 2.5 % (w/w) | solubility ([11]; ethanol, 25 °C, organic solvent or mixture): ~125 mg/mL (≈ 459 mM) | solubility ([11]; in water): Almost insoluble | Solubility in other ([11]; other solvents): Soluble in ether and benzene | solubility ([11]; propylene glycol, 25 °C, organic solvent or mixture): ~25 mg/mL (≈ 91.8 mM) | solubility ([11]; water, 25 °C): 0.05 mg/mL (≈ 0.184 mM) | Result ([12]; Experiment 1: 1.5–5000 μg/plate (+/− S9, plate incorporation)): Negative | Result ([12]; Experiment 2: 1.5–5000 μg/plate (+/− S9, pre‐incubation)): Negative | frequency of revertant colonies ([12]; TA102, 50 μg/plate, absence of S9‐mix): 262 ± 23.8 | concentration with reduction in growth of bacterial background lawns ([12]; TA1537, +/− S9): […] | concentration with reduction in growth of bacterial background lawns ([12]; all bacterial strains, +/− S9): […] | concentration with reduction of bacterial background lawns ([12]; TA98 and E. coli WP2uvrA, +/− S9): […] | concentration with reduction of bacterial background lawns ([12]; TA100, TA102, TA1535 and TA1537, +/− S9): […] | inhibition (CYP2B6): No appreciable inhibition | Ki [13]: 30 µM | C max ([14]; 3.8 mg (14 μmol), tomato paste/oil): 32 ± 8 ng/mL | unconjugated naringenin in plasma ([14]; 3.8 mg, tomato paste test meal): did not find unconjugated naringenin in plasma samples | Plasma half-life ([14]; 3.8 mg, tomato paste/oil): Decline by 2 h and later | IC50 [15]: 180 µM | C max (plasma naringenin) ([16]; BOJ 150 mL, 6 mg (22 μmol)): 16.4 ng/mL | C max (plasma naringenin) ([16]; BOJ 300 mL, 12 mg (44 μmol)): 34 ng/mL | time remaining stable (Stability as powder): ~2 years | Recovery [17]: 83% | time stable when dissolved in propylene glycol (Stability in solution; 25 ± 2°C, 60 ± 5% RH): at least 4 months | time for which stability was demonstrated (Stability in solution; aqueous buffer solutions (50 mg/kg) pH 3, 5, 7 at 90°C): up to 8 h | AUC0‐24h ([18]; 150 mg): 67.61 ± 24.26 µM·h | T max ([18]; 150 mg): 2 h | half-life in plasma ([18]; 150 mg): 3 h | T max ([18]; 150 mg, listed as Nar‐A): 3.2 ± 0.7 h | AUC0‐24h ([18]; 600 mg): 199.05 ± 24.36 µM·h | T max ([18]; 600 mg): 2 h | half-life in plasma ([18]; 600 mg): 2.65 h | T max ([18]; 600 mg, listed as NAR‐A): 2.4 ± 0.7 h | IC50 [19]: 122 µM

Source: article PMC11094580 (EFSA Journal, 2024)
